Reference: ChEMBL document CHEMBL1134445, “Design and synthesis of potent C(2)-symmetric diol-based HIV-1 protease inhibitors: effects of fluoro substitution” (J Med Chem, 2001)

Tests used:
[1] = target: Human immunodeficiency virus type 1 protease (Human immunodeficiency virus 1) (UniProt Q72874); experiment: Anti-HIV-1 activity against mutant HIV-1 in MT-4 cells (mutation selected with saquinavir); type: functional, cell-based; details: MT4
Method in brief: (§1)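 Resistant HIV-1 IIIb raised in MT4 cells: started at sub-ED50 drug with 20-50 TCID50 virus, p24 in supernatant tracked, cell-free virus passaged at 5-fold rising drug levels until growing above 50-fold wild-type ED50; these supernatants served as stocks. ED50 then determined in MT4 cells by XTT cytopathic-effect assay.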

[2] = target: Human immunodeficiency virus type 1 protease (Human immunodeficiency virus 1) (UniProt Q72874); experiment: Anti-HIV-1 activity against mutant HIV-1 in MT-4 cells (mutation selected with ritonavir); type: functional, cell-based; details: MT4; method in brief: as §1
[3] = target: Human immunodeficiency virus type 1 protease (Human immunodeficiency virus 1) (UniProt Q72874); experiment: Anti-HIV-1 activity against mutant HIV-1 in MT-4 cells (mutation selected with nelfinavir); type: functional, cell-based; details: MT4; method in brief: as §1
[4] = target: Human immunodeficiency virus type 1 protease (Human immunodeficiency virus 1, UniProt Q72874); experiment: Inhibitory concentration against HIV-1 protease
Method in brief: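 Recombinant HIV-1 protease, cloned and expressed in Escherichia coli; inhibition measured by fluorometric assay and reported as Ki.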

[5] = target: Human immunodeficiency virus type 1 protease (Human immunodeficiency virus 1) (UniProt Q72874); experiment: Anti-HIV-1 activity against Wild type virus in MT-4 cells; type: functional, cell-based; details: MT4
Method in brief: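 MT4 cells infected with HIV-1; in vitro antiviral ED50 derived from colorimetric XTT read-out of virus cytopathic effect.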

[6] = target: Human immunodeficiency virus type 1 protease (Human immunodeficiency virus 1) (UniProt Q72874); experiment: Anti-HIV-1 activity against mutant HIV-1 in MT-4 cells (mutation selected with compound 1); type: functional, cell-based; details: MT4; method in brief: as §1
[7] = test system: Human immunodeficiency virus 1; experiment: Anti-HIV-1 activity against Wild type virus. in MT-4 cells; type: functional; details: Human immunodeficiency virus 1, MT4; read-out: ED50 (the source's name)
Method in brief: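 Antiviral ED50 determined in MT4 cells infected with HIV-1; cytopathogenic effect read out by colorimetric XTT assay.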

Compound | ED50 [1] [nM] | ED50 [2] [nM] | ED50 [3] [nM] | Ki [4] [nM] | ED50 [5] [nM] | ED50 [6] [nM] | EC50 [7] [nM]
CNC(=O)[C@@H](NC(=O)[C@H](OCc1cccc(F)c1)[C@H](O)[C@@H](O)[C@@H](OCc1cccc(F)c1)C(=O)N[C@H](C(=O)NC)C(C)C)C(C)C | 1040 | 1690 | 1100 | 1.83 | 680 | 1840 | –
CC(C)(C)NC(=O)[C@@H]1C[C@@H]2CCCC[C@@H]2CN1C[C@@H](O)[C@H](Cc1ccccc1)NC(=O)[C@H](CC(N)=O)NC(=O)c1ccc2ccccc2n1 | 80 | 10 | 30 | – | 10 | 10 | –
O=C(NC1c2ccccc2C[C@H]1O)[C@H](OCc1ccc(F)c(F)c1)[C@H](O)[C@@H](O)[C@@H](OCc1ccc(F)c(F)c1)C(=O)N[C@H]1c2ccccc2C[C@H]1O (some centres undefined) | 160 | 1300 | 300 | 3.9 | 130 | 1050 | –
CNC(=O)[C@@H](NC(=O)[C@H](OCc1ccc(F)c(F)c1)[C@H](O)[C@@H](O)[C@@H](OCc1ccc(F)c(F)c1)C(=O)N[C@H](C(=O)NC)C(C)C)C(C)C | 810 | 1220 | 850 | 1.98 | 670 | 2840 | –
CNC(=O)[C@@H](NC(=O)[C@H](OCc1ccc(F)cc1F)[C@H](O)[C@@H](O)[C@@H](OCc1ccc(F)cc1F)C(=O)N[C@H](C(=O)NC)C(C)C)C(C)C | 1170 | 1890 | 480 | 1.12 | 720 | 3350 | –
O=C(NC1c2ccccc2C[C@H]1O)[C@H](OCc1ccccc1F)[C@H](O)[C@@H](O)[C@@H](OCc1ccccc1F)C(=O)N[C@H]1c2ccccc2C[C@H]1O (some centres undefined) | 80 | 510 | 210 | 3.26 | 50 | 270 | –
CC(C)c1nc(CN(C)C(=O)N[C@H](C(=O)N[C@@H](Cc2ccccc2)C[C@H](O)[C@H](Cc2ccccc2)NC(=O)OCc2cncs2)C(C)C)cs1 | 410 | 2470 | 150 | – | 60 | 980 | –
CNC(=O)[C@@H](NC(=O)[C@H](OCc1ccccc1)[C@H](O)[C@@H](O)[C@@H](OCc1ccccc1)C(=O)N[C@H](C(=O)NC)C(C)C)C(C)C | 6100 | > 15000 | > 15000 | 0.8 | – | 8130 | 1320
O=C(NC1c2ccccc2C[C@H]1O)[C@H](OCc1ccccc1)[C@H](O)[C@@H](O)[C@@H](OCc1ccccc1)C(=O)N[C@H]1c2ccccc2C[C@H]1O (some centres undefined) | 70 | 1280 | 100 | 1.22 | 100 | 460 | –
Cc1c(O)cccc1C(=O)N[C@@H](CSc1ccccc1)[C@H](O)CN1C[C@H]2CCCC[C@H]2C[C@H]1C(=O)NC(C)(C)C | 120 | 110 | 2440 | – | 20 | 70 | –
O=C(NC1c2ccccc2C[C@H]1O)[C@H](OCc1ccc(F)cc1F)[C@H](O)[C@@H](O)[C@@H](OCc1ccc(F)cc1F)C(=O)N[C@H]1c2ccccc2C[C@H]1O (some centres undefined) | 370 | 1730 | 250 | 1.65 | 110 | 670 | –
O=C(NC1c2ccccc2C[C@H]1O)[C@H](OCc1cc(F)ccc1F)[C@H](O)[C@@H](O)[C@@H](OCc1cc(F)ccc1F)C(=O)N[C@H]1c2ccccc2C[C@H]1O (some centres undefined) | 80 | 710 | 100 | 3.29 | 20 | 160 | –
CNC(=O)[C@@H](NC(=O)[C@H](OCc1cc(F)cc(F)c1)[C@H](O)[C@@H](O)[C@@H](OCc1cc(F)cc(F)c1)C(=O)N[C@H](C(=O)NC)C(C)C)C(C)C | 1640 | 1400 | 340 | 1.98 | 420 | 1320 | –
CNC(=O)[C@@H](NC(=O)[C@H](OCc1ccc(F)cc1)[C@H](O)[C@@H](O)[C@@H](OCc1ccc(F)cc1)C(=O)N[C@H](C(=O)NC)C(C)C)C(C)C | 3650 | 970 | 1320 | 1.79 | 1170 | 7820 | –
O=C(NC1c2ccccc2C[C@H]1O)[C@H](OCc1cc(F)cc(F)c1)[C@H](O)[C@@H](O)[C@@H](OCc1cc(F)cc(F)c1)C(=O)N[C@H]1c2ccccc2C[C@H]1O (some centres undefined) | 90 | 1060 | 240 | 5 | 50 | 230 | –
O=C(NC1c2ccccc2C[C@H]1O)[C@H](OCc1c(F)cccc1F)[C@H](O)[C@@H](O)[C@@H](OCc1c(F)cccc1F)C(=O)N[C@H]1c2ccccc2C[C@H]1O (some centres undefined) | 130 | 1390 | 250 | 1.64 | 60 | 310 | –
O=C(NC1c2ccccc2C[C@H]1O)[C@H](OCc1cccc(F)c1)[C@H](O)[C@@H](O)[C@@H](OCc1cccc(F)c1)C(=O)N[C@H]1c2ccccc2C[C@H]1O (some centres undefined) | 950 | 530 | 210 | 7.13 | 60 | 180 | –
O=C(NC1c2ccccc2C[C@H]1O)[C@H](OCc1cccc(F)c1F)[C@H](O)[C@@H](O)[C@@H](OCc1cccc(F)c1F)C(=O)N[C@H]1c2ccccc2C[C@H]1O (some centres undefined) | 50 | 880 | 60 | 4 | 30 | 240 | –
CNC(=O)[C@@H](NC(=O)[C@H](OCc1c(F)cccc1F)[C@H](O)[C@@H](O)[C@@H](OCc1c(F)cccc1F)C(=O)N[C@H](C(=O)NC)C(C)C)C(C)C | 8140 | > 15000 | 7140 | 1.73 | 1350 | > 15000 | –
CNC(=O)[C@@H](NC(=O)[C@H](OCc1cc(F)ccc1F)[C@H](O)[C@@H](O)[C@@H](OCc1cc(F)ccc1F)C(=O)N[C@H](C(=O)NC)C(C)C)C(C)C | 1380 | 10900 | 1380 | 1.98 | 650 | 10700 | –
O=C(NC1c2ccccc2C[C@H]1O)[C@H](OCc1ccc(F)cc1)[C@H](O)[C@@H](O)[C@@H](OCc1ccc(F)cc1)C(=O)N[C@H]1c2ccccc2C[C@H]1O (some centres undefined) | – | 1130 | 560 | 5.39 | 250 | 1130 | –
CNC(=O)[C@@H](NC(=O)[C@H](OCc1ccccc1F)[C@H](O)[C@@H](O)[C@@H](OCc1ccccc1F)C(=O)N[C@H](C(=O)NC)C(C)C)C(C)C | 630 | 7450 | 1150 | 1.92 | 280 | 9340 | –
CNC(=O)[C@@H](NC(=O)[C@H](OCc1cccc(F)c1F)[C@H](O)[C@@H](O)[C@@H](OCc1cccc(F)c1F)C(=O)N[C@H](C(=O)NC)C(C)C)C(C)C | 1110 | 2260 | 340 | 1.28 | 660 | 1540 | –
